Reference: ChEMBL document CHEMBL5724801, “EUbOPEN Chemogenomics Library - Multiplex” (2024)
Several values for one entry are separate records, joined by “and”; a condition that tells them apart may be missing. Equal values may be shown once.

Tested on: Fibroblast
Assay: Multiplex assay against human fibroblast
Assay type: toxicity, cell-based
How it was run: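 Cells stained live at seeding with Hoechst33342, BioTracker Green Microtubule Cytoskeleton Dye, MitoTracker Red and Annexin V Alexa Fluor 680 were imaged on a CQ1 microscope at 37°C and 5% CO2 after compound addition. Their classification by CellPathfinder machine-learning gating ran from Hoechst high-intensity objects versus normal cells, to healthy, pyknosed or fragmented nuclei among normal cells, to mitotic or apoptotic among pyknosed cells. Tubulin, mitochondrial-mass and membrane-permeability phenotypes are per cents of healthy-nucleus cells.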

[1] = 12 h, 1 µM, compound concentration 1 uM
[2] = 12 h, 10 µM, compound concentration 10 uM
[3] = 24 h, 1 µM, compound concentration 1 uM
[4] = 24 h, 10 µM, compound concentration 10 uM
[5] = 48 h, 1 µM, compound concentration 1 uM
[6] = 48 h, 10 µM, compound concentration 10 uM

Structure (SMILES): CN1CCC(C(=O)c2cccc(NC(=O)c3c(F)cc(F)cc3F)n2)CC1
- Population Apoptotic (%) [1]: 28% and 40%
- Population Fragmented Nuclei (%) [1]: 16% and 28%
- Population Healthy Nuclei (%) [1]: 64% and 53%
- Population Hoechst High Intensity Objects (%) [1]: 3% and 2%
- Population Membrane Permeable-Phenotype (%) [1]: 1% and 5%
- Population Mitochondria Different-Phenotype (%) [1]: 4% and 10%
- Population Mitotic Cells (%) [1]: 71% and 60%
- Population Normal (%) [1]: 96% and 97%
- Population Pyknosed Nuclei (%) [1]: 18%
- Population Tubulin-Different-Phenotype (%) [1]: 28% and 43%
- Total Cell Count [1]: 153 and 142
- Population Apoptotic (%) [2]: 32% and 36%
- Population Fragmented Nuclei (%) [2]: 12% and 23%
- Population Healthy Nuclei (%) [2]: 74% and 54%
- Population Hoechst High Intensity Objects (%) [2]: 4%
- Population Membrane Permeable-Phenotype (%) [2]: 1% and 6%
- Population Mitochondria Different-Phenotype (%) [2]: 7% and 6%
- Population Mitotic Cells (%) [2]: 67% and 63%
- Population Normal (%) [2]: 95%
- Population Pyknosed Nuclei (%) [2]: 13% and 22%
- Population Tubulin-Different-Phenotype (%) [2]: 42% and 63%
- Total Cell Count [2]: 266 and 142
- Population Apoptotic (%) [3]: 45% and 40%
- Population Fragmented Nuclei (%) [3]: 12% and 34%
- Population Healthy Nuclei (%) [3]: 74% and 43%
- Population Hoechst High Intensity Objects (%) [3]: 1%
- Population Membrane Permeable-Phenotype (%) [3]: 0% and 6%
- Population Mitochondria Different-Phenotype (%) [3]: 2% and 10%
- Population Mitotic Cells (%) [3]: 55% and 59%
- Population Normal (%) [3]: 98%
- Population Pyknosed Nuclei (%) [3]: 12% and 21%
- Population Tubulin-Different-Phenotype (%) [3]: 21% and 45%
- Total Cell Count [3]: 156 and 148
- Population Apoptotic (%) [4]: 54% and 37%
- Population Fragmented Nuclei (%) [4]: 13% and 30%
- Population Healthy Nuclei (%) [4]: 71% and 50%
- Population Hoechst High Intensity Objects (%) [4]: 3% and 2%
- Population Membrane Permeable-Phenotype (%) [4]: 0% and 5%
- Population Mitochondria Different-Phenotype (%) [4]: 6% and 8%
- Population Mitotic Cells (%) [4]: 45% and 62%
- Population Normal (%) [4]: 96% and 97%
- Population Pyknosed Nuclei (%) [4]: 14% and 19%
- Population Tubulin-Different-Phenotype (%) [4]: 37% and 65%
- Total Cell Count [4]: 258 and 153
- Population Apoptotic (%) [5]: 71% and 56%
- Population Fragmented Nuclei (%) [5]: 16% and 42%
- Population Healthy Nuclei (%) [5]: 74% and 46%
- Population Hoechst High Intensity Objects (%) [5]: 3% and 2%
- Population Membrane Permeable-Phenotype (%) [5]: 0% and 5%
- Population Mitochondria Different-Phenotype (%) [5]: 1% and 5%
- Population Mitotic Cells (%) [5]: 28% and 43%
- Population Normal (%) [5]: 96% and 97%
- Population Pyknosed Nuclei (%) [5]: 8% and 10%
- Population Tubulin-Different-Phenotype (%) [5]: 25% and 67%
- Total Cell Count [5]: 164 and 156
- Population Apoptotic (%) [6]: 71% and 54%
- Population Fragmented Nuclei (%) [6]: 17% and 36%
- Population Healthy Nuclei (%) [6]: 71% and 55%
- Population Hoechst High Intensity Objects (%) [6]: 5% and 3%
- Population Membrane Permeable-Phenotype (%) [6]: 0% and 3%
- Population Mitochondria Different-Phenotype (%) [6]: 7% and 3%
- Population Mitotic Cells (%) [6]: 28% and 45%
- Population Normal (%) [6]: 94% and 96%
- Population Pyknosed Nuclei (%) [6]: 10% and 7%
- Population Tubulin-Different-Phenotype (%) [6]: 40% and 69%
- Total Cell Count [6]: 272 and 152

Structure (SMILES): COc1c(C)cc(NC(=O)c2nn(Cc3ccc(F)cc3)c3c2CN(C(=O)c2ccc[nH]2)C[C@]3(C)C(N)=O)cc1C
- Population Apoptotic (%) [1]: 42% and 46%
- Population Fragmented Nuclei (%) [1]: 21% and 16%
- Population Healthy Nuclei (%) [1]: 58% and 51%
- Population Hoechst High Intensity Objects (%) [1]: 2% and 3%
- Population Membrane Permeable-Phenotype (%) [1]: 1% and 6%
- Population Mitochondria Different-Phenotype (%) [1]: 18% and 11%
- Population Mitotic Cells (%) [1]: 57% and 53%
- Population Normal (%) [1]: 97% and 96%
- Population Pyknosed Nuclei (%) [1]: 20% and 31%
- Population Tubulin-Different-Phenotype (%) [1]: 64% and 72%
- Total Cell Count [1]: 95 and 86
- Population Apoptotic (%) [2]: 47% and 52%
- Population Fragmented Nuclei (%) [2]: 12% and 29%
- Population Healthy Nuclei (%) [2]: 58% and 38%
- Population Hoechst High Intensity Objects (%) [2]: 1% and 2%
- Population Membrane Permeable-Phenotype (%) [2]: 0% and 6%
- Population Mitochondria Different-Phenotype (%) [2]: 25% and 30%
- Population Mitotic Cells (%) [2]: 52% and 47%
- Population Normal (%) [2]: 98% and 97%
- Population Pyknosed Nuclei (%) [2]: 29% and 32%
- Population Tubulin-Different-Phenotype (%) [2]: 90%
- Total Cell Count [2]: 166 and 115
- Population Apoptotic (%) [3]: 66% and 48%
- Population Fragmented Nuclei (%) [3]: 25% and 31%
- Population Healthy Nuclei (%) [3]: 61% and 38%
- Population Hoechst High Intensity Objects (%) [3]: 3% and 6%
- Population Membrane Permeable-Phenotype (%) [3]: 1% and 8%
- Population Mitochondria Different-Phenotype (%) [3]: 17%
- Population Mitotic Cells (%) [3]: 33% and 51%
- Population Normal (%) [3]: 96% and 93%
- Population Pyknosed Nuclei (%) [3]: 12% and 30%
- Population Tubulin-Different-Phenotype (%) [3]: 45% and 67%
- Total Cell Count [3]: 96 and 95
- Population Apoptotic (%) [4]: 65% and 43%
- Population Fragmented Nuclei (%) [4]: 14% and 30%
- Population Healthy Nuclei (%) [4]: 64% and 47%
- Population Hoechst High Intensity Objects (%) [4]: 3% and 4%
- Population Membrane Permeable-Phenotype (%) [4]: 0% and 8%
- Population Mitochondria Different-Phenotype (%) [4]: 47% and 26%
- Population Mitotic Cells (%) [4]: 34% and 56%
- Population Normal (%) [4]: 96% and 95%
- Population Pyknosed Nuclei (%) [4]: 20% and 21%
- Population Tubulin-Different-Phenotype (%) [4]: 90% and 82%
- Total Cell Count [4]: 159 and 110
- Population Apoptotic (%) [5]: 87% and 70%
- Population Fragmented Nuclei (%) [5]: 29% and 34%
- Population Healthy Nuclei (%) [5]: 61% and 45%
- Population Hoechst High Intensity Objects (%) [5]: 7% and 5%
- Population Membrane Permeable-Phenotype (%) [5]: 0% and 10%
- Population Mitochondria Different-Phenotype (%) [5]: 10%
- Population Mitotic Cells (%) [5]: 12% and 29%
- Population Normal (%) [5]: 92% and 94%
- Population Pyknosed Nuclei (%) [5]: 8% and 19%
- Population Tubulin-Different-Phenotype (%) [5]: 45% and 69%
- Total Cell Count [5]: 99 and 91
- Population Apoptotic (%) [6]: 60% and 77%
- Population Fragmented Nuclei (%) [6]: 22% and 41%
- Population Healthy Nuclei (%) [6]: 60% and 51%
- Population Hoechst High Intensity Objects (%) [6]: 4% and 2%
- Population Membrane Permeable-Phenotype (%) [6]: 0% and 3%
- Population Mitotic Cells (%) [6]: 39% and 22%
- Population Normal (%) [6]: 95% and 97%
- Population Pyknosed Nuclei (%) [6]: 17% and 7%
- Population Tubulin-Different-Phenotype (%) [6]: 92% and 75%
- Total Cell Count [6]: 166 and 122
